Assay [1] deals with RPMI-8226. Nature of the assay: Upregulation of IFN in human RPMI-8226 cells assessed as increase in ISG15 gene at 1 uM for 6 days by qRT-PCR analysis. It is filed as functional, cell-based. As to conditions: time 6.0 day.
The subject of assay [2] is MM1.S. Nature of the assay: Induction of apoptosis in human MM1.S cells assessed as necrotic cells at 1 uM for 6 days by annexin-V based propidium iodide staining based flow cytometric analysis (reference value: 1.8%). The format is functional. To be noted: time 6 day. In general terms: In flow cytometry, cells or beads pass a laser one at a time.
Assay [3] concerns RPMI-8226. Nature of the assay: Upregulation of IFN in human RPMI-8226 cells assessed as increase in IFITM1 gene at 1 uM for 6 days by qRT-PCR analysis. As to conditions: time 6.0 day. For orientation: In qPCR the cycle at which signal appears reflects the starting amount.
In assay [4] the test system is RPMI-8226. Nature of the assay: Upregulation of IFN in human RPMI-8226 cells assessed as increase in IFIT1 gene at 1 uM for 6 days by qRT-PCR analysis. It is filed as functional, cell-based. As to conditions: time 6.0 day.
Assay [5] deals with RPMI-8226. Nature of the assay: Induction of apoptosis in human RPMI-8226 cells assessed as early apoptotic cells at 1 uM for 3 days by annexin-V based propidium iodide staining based flow cytometric analysis (reference value: 3.02%). It is filed as functional. To be noted: time 3 day.
Assay [6] deals with RPMI-8226. The assay is described as follows: Induction of apoptosis in human RPMI-8226 cells assessed as early apoptotic cells at 1 uM for 6 days by annexin-V based propidium iodide staining based flow cytometric analysis (reference value: 8.16%). It is filed as functional. To be noted: time 6 day.
The test system of assay [7] is MM1.S. The assay is described as follows: Induction of apoptosis in human MM1.S cells assessed as early apoptotic cells at 1 uM for 3 days by annexin-V based propidium iodide staining based flow cytometric analysis (reference value: 5.51%). It is filed as functional. As to conditions: time 3 day.
Assay [8] deals with RPMI-8226. The assay is described as follows: Induction of apoptosis in human RPMI-8226 cells assessed as early apoptotic cells at 1 uM for 6 days by annexin-V based propidium iodide staining based flow cytometric analysis (reference value: 6.19%). The format is functional. To be noted: time 6 day.
In assay [9] the test system is MM1.S. Nature of the assay: Effect on human MM1.S cells assessed as change in PRDM1 mRNA level at 1 uM for 3 days by ChIP-qPCR analysis. The format is functional, cell-based. To be noted: time 3.0 day. In short, it runs like this:
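ChIP-qPCR for H3K79me2 at IRF4-MYC signaling genes after 1 μM inhibitor or DMSO for 3 days. Signal normalized to input DNA. An intergenic region 28 kb upstream of KLF2 served as negative control. Mean of 3 replications ± SEM.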

Assay [10] deals with KMS-12-PE. The assay is described as follows: Upregulation of DOT1L in human KMS-12-PE cells by qRT-PCR analysis. The format is functional, cell-based. In short, it runs like this:
(§1)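 Basal DOT1L transcript in untreated myeloma cell lines measured by qRT-PCR, normalized to ACTB; mean of 3 replicates with SEM.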

For assay [11], the system named is RPMI-8226. The assay is described as follows: Upregulation of TP53TG3 gene in human RPMI-8226 cells at 1 uM for 6 days by. The format is functional, cell-based. To be noted: time 6.0 day.
In assay [12] the test system is U-266. Nature of the assay: Upregulation of DOT1L in human U-266 cells by qRT-PCR analysis. It is filed as functional, cell-based. The method, boiled down: as §1
For assay [13], the system named is RPMI-8226. Nature of the assay: Upregulation of PYCARD gene in human RPMI-8226 cells at 1 uM for 6 days by. To be noted: time 6.0 day. The format is functional, cell-based.
Assay [14] concerns RPMI-8226. Nature of the assay: Upregulation of SOAT2 gene in human RPMI-8226 cells at 1 uM for 6 days by. It is filed as functional, cell-based. To be noted: time 6.0 day.
In assay [15] the test system is RPMI-8226. Nature of the assay: Upregulation of NXF3 gene in human RPMI-8226 cells at 1 uM for 6 days by. The format is functional, cell-based. To be noted: time 6.0 day.
Assay [16] concerns RPMI-8226. The assay is described as follows: Upregulation of HOXB6 gene in human RPMI-8226 cells at 1 uM for 6 days by. It is filed as functional, cell-based. To be noted: time 6.0 day.
In assay [17] the test system is RPMI-8226. The assay is described as follows: Upregulation of IL1RAP gene in human RPMI-8226 cells at 1 uM for 6 days by. The format is functional, cell-based. To be noted: time 6.0 day.
Assay [18] has as its system MM1.S. Nature of the assay: Effect on human MM1.S cells assessed as change in IRF4 mRNA level at 1 uM for 6 days by qRT-PCR analysis. To be noted: time 6.0 day.
The subject of assay [19] is RPMI-8226. The assay is described as follows: Upregulation of IL13RA1 gene in human RPMI-8226 cells at 1 uM for 6 days by. The format is functional, cell-based. To be noted: time 6.0 day.
Assay [20] concerns RPMI-8226. The assay is described as follows: Upregulation of RIMBP3 gene in human RPMI-8226 cells at 1 uM for 6 days by. As to conditions: time 6.0 day. The format is functional, cell-based.
Assay [21] has as its system RPMI-8226. The assay is described as follows: Upregulation of ALPK1 gene in human RPMI-8226 cells at 1 uM for 6 days by. It is filed as functional, cell-based. To be noted: time 6.0 day.
The test system of assay [22] is RPMI-8226. Nature of the assay: Upregulation of SAP30L gene in human RPMI-8226 cells at 1 uM for 6 days by. As to conditions: time 6.0 day. The format is functional, cell-based.
Assay [23] has as its system RPMI-8226. Nature of the assay: Upregulation of ANXA2R gene in human RPMI-8226 cells at 1 uM for 6 days by. To be noted: time 6.0 day. The format is functional, cell-based.
The test system of assay [24] is RPMI-8226. Nature of the assay: Upregulation of IFITM3 gene in human RPMI-8226 cells at 1 uM for 6 days by. It is filed as functional, cell-based. To be noted: time 6.0 day.
Assay [25] relates to MM1.S. The assay is described as follows: Upregulation of CARD6 gene in human MM1.S cells at 1 uM for 6 days by. The format is functional, cell-based. To be noted: time 6.0 day.
Assay [26] concerns MM1.S. The assay is described as follows: Upregulation of CCDC96 gene in human MM1.S cells at 1 uM for 6 days by. The format is functional, cell-based. To be noted: time 6.0 day.
For assay [27], the system named is MM1.S. The assay is described as follows: Upregulation of RAB37 gene in human MM1.S cells at 1 uM for 6 days by. The format is functional, cell-based. As to conditions: time 6.0 day.
The test system of assay [28] is MM1.S. The assay is described as follows: Upregulation of MMP9 gene in human MM1.S cells at 1 uM for 6 days by. It is filed as functional, cell-based. To be noted: time 6.0 day.
Assay [29] has as its system RPMI-8226. The assay is described as follows: Upregulation of SMIM14 gene in human RPMI-8226 cells at 1 uM for 6 days by. It is filed as functional, cell-based. As to conditions: time 6.0 day.
Assay [30] has as its system RPMI-8226. Nature of the assay: Effect on human RPMI-8226 cells assessed as change in Myc mRNA level at 1 uM for 6 days by qRT-PCR analysis. To be noted: time 6.0 day.
Assay [31] has as its system MM1.S. Nature of the assay: Upregulation of ENC1 gene in human MM1.S cells at 1 uM for 6 days by. It is filed as functional, cell-based. As to conditions: time 6.0 day. The method, boiled down: (§2)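 Human myeloma lines RPMI-8226 and MM.1S exposed to 1 μM DOT1L inhibitor, or DMSO, for 6 days. Whole-genome expression profiled on gene expression microarray.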
For assay [32], the system named is MM1.S. The assay is described as follows: Upregulation of GLYATL1 gene in human MM1.S cells at 1 uM for 6 days by. The format is functional, cell-based. As to conditions: time 6.0 day. In short, it runs like this:
as §2

Assay [33] concerns RPMI-8226. The assay is described as follows: Upregulation of MILR1 gene in human RPMI-8226 cells at 1 uM for 6 days by. It is filed as functional, cell-based. As to conditions: time 6.0 day.
In assay [34] the test system is RPMI-8226. Nature of the assay: Upregulation of NEURL1B gene in human RPMI-8226 cells at 1 uM for 6 days by. It is filed as functional, cell-based. To be noted: time 6.0 day.
Assay [35] has as its system RPMI-8226. Nature of the assay: Upregulation of CAPN2 gene in human RPMI-8226 cells at 1 uM for 6 days by. To be noted: time 6.0 day. It is filed as functional, cell-based.
Assay [36] relates to MM1.S. The assay is described as follows: Upregulation of IFITM3 gene in human MM1.S cells at 1 uM for 6 days by. It is filed as functional, cell-based. To be noted: time 6.0 day.
For assay [37], the system named is RPMI-8226. Nature of the assay: Upregulation of LY86 gene in human RPMI-8226 cells at 1 uM for 6 days by. It is filed as functional, cell-based. As to conditions: time 6.0 day.
The test system of assay [38] is MM1.S. Nature of the assay: Upregulation of GRHL3 gene in human MM1.S cells at 1 uM for 6 days by. The format is functional, cell-based. To be noted: time 6.0 day. The method, boiled down:
as §2

In assay [39] the test system is RPMI-8226. Nature of the assay: Upregulation of FCGR2B gene in human RPMI-8226 cells at 1 uM for 6 days by. As to conditions: time 6.0 day. It is filed as functional, cell-based. The method, boiled down: as §2
Assay [40] relates to MM1.S. Nature of the assay: Upregulation of RIMBP3 gene in human MM1.S cells at 1 uM for 6 days by. It is filed as functional, cell-based. As to conditions: time 6.0 day.
Assay [41] relates to MM1.S. The assay is described as follows: Upregulation of IFITM1 gene in human MM1.S cells at 1 uM for 6 days by. It is filed as functional, cell-based. To be noted: time 6.0 day.
Assay [42] relates to MM1.S. The assay is described as follows: Upregulation of CXCL12 gene in human MM1.S cells at 1 uM for 6 days by. The format is functional, cell-based. As to conditions: time 6.0 day. In short, it runs like this: as §2
The test system of assay [43] is RPMI-8226. The assay is described as follows: Upregulation of NREP gene in human RPMI-8226 cells at 1 uM for 6 days by. To be noted: time 6.0 day. The format is functional, cell-based.
Assay [44] deals with RPMI-8226. Nature of the assay: Upregulation of AIF1 gene in human RPMI-8226 cells at 1 uM for 6 days by. To be noted: time 6.0 day. The format is functional, cell-based.

Calls of active or inactive are those of the source. No cut-off for these calls is given here.

Regarding `CC(C)N(C[C@H]1O[C@@H](n2cnc3c(N)ncnc32)[C@H](O)[C@@H]1O)[C@H]1C[C@@H](CCc2nc3cc(C(C)(C)C)ccc3[nH]2)C1` [PINOMETOSTAT], the result in [1], in assay [3], in assay [4] and in assay [9] was Active. Also, the Activity in [2] was 2.47%; in assay [5], 7.39%; in assay [6] it was 15%; in assay [7], 3.11%; in [8], 22.4%.
Regarding `CC(C)N(CCCNC(=O)Nc1ccc(C(C)(C)C)cc1)C[C@H]1O[C@@H](n2cc(Br)c3c(N)ncnc32)[C@H](O)[C@@H]1O`, the result in [10], in [11], in [12], in [13], in assay [14] and in assay [15] was Active. For the same compound, the result in [16], in assay [17], in assay [18], in assay [19], in assay [20] and in assay [21] was Active. Moreover, the outcome in [22], in assay [23], in assay [24], in [25], in [26] and in assay [27] was Active. In addition, the outcome in assay [28], in assay [29], in assay [30], in assay [31], in assay [32] and in assay [33] was Active. Also, the result in [34], in assay [35], in assay [36], in [37], in assay [38] and in assay [39] was Active. Moreover, the result in assay [40], in assay [41], in assay [42], in assay [43] and in assay [44] was Active.

The values above are taken from ChEMBL document CHEMBL5712901, “DOT1L inhibition blocks multiple myeloma cell proliferation by suppressing IRF4-MYC signaling” (2019).
